# High-throughput results as filed in PubChem.
# NR1D1 modulator – Rev-erb alpha (human) modulation; P20393; Rev-erbα–FITC-DNA binding, fluorescence polarization, 90 min; activity, % at 10 µM; hit rate 0.79% among 370,000;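 active means activity above about 14%, limit read from the data; passing the limit was not always enough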;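 further: 0% = DMSO wells with 35 nM protein and 100% = DMSO wells with 750 nM protein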
# PG9 Ab binder – PG9 antibody binding by small molecule; TR-FRET gp120-PG9 antibody binding; AID 624416; hit rate 0.43% among 360,000; inhibition, % at 6.7 µM; in the data active means inhibition above about 8.5%
# TbMetRS inhib – blocks T. brucei methionyl-tRNA synthetase activity | purified T. brucei MetRS, ATP depletion, Kinase-Glo luminescence | hit rate 0.4% among 360,000 | inhibition, % at 11.9 µM;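 active means inhibition above a per-plate cutoff of the control wells' mean inhibition plus 3 SD, cut at about 5.5% in these data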;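 further: 0% = DMSO wells median and 100% = median of wells with control inhibitor compound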
#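 Material – parasite MetRS enzyme · Medium – HEPES-MgCl2-KCl buffer plus DTT, spermine, BSA, pyrophosphatase · Reagent – ATP, methionine and E. coli bulk tRNA substrates · Times – 15 min enzyme-compound preincubation, 2 h reaction, 10 min detection, 25 °C · Measured by – luminescence of leftover ATP · Evaluation – percent inhibition relative to median high and low control wells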
# Rin1 Abl inh – blocks binding of human Rin1 to Abl; P00519+Q13671; TR-FRET Rin1/Abl binding, biochemical; hit rate 0.4% among 360,000; inhibition, % at 7.35 µM; in the data active means inhibition above about 5%, passing the limit was not always enough
# Target sequence (P00519 whole entry, looked up): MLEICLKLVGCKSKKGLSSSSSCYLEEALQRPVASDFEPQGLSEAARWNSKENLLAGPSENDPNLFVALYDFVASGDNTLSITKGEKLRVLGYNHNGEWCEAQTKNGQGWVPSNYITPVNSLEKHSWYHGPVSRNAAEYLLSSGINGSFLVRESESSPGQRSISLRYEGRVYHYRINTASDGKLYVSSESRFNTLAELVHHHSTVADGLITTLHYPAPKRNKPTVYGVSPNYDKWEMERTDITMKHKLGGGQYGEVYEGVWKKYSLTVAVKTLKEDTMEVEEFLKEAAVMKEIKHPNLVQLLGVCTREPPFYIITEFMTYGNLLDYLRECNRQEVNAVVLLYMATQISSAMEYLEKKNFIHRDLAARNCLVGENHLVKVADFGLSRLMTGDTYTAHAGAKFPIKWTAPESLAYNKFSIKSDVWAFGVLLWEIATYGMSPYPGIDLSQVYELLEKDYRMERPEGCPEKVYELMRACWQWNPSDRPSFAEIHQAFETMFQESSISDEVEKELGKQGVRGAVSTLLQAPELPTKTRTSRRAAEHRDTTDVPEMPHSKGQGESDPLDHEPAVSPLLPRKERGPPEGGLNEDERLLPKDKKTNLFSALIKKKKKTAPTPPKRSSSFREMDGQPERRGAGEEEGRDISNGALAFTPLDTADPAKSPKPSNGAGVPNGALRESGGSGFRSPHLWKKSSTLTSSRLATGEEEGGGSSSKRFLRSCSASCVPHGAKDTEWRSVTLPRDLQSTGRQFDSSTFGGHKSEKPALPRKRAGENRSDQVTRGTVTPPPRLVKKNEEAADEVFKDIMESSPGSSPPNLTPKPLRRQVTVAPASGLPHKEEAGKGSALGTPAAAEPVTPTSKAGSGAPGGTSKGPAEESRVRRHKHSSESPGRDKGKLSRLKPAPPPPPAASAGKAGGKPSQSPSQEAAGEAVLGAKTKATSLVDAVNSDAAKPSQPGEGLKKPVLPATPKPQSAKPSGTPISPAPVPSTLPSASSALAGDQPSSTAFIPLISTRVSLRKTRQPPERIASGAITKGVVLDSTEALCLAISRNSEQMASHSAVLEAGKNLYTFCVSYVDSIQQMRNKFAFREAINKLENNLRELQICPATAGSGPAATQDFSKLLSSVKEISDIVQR
# Target sequence (Q13671 whole entry, looked up): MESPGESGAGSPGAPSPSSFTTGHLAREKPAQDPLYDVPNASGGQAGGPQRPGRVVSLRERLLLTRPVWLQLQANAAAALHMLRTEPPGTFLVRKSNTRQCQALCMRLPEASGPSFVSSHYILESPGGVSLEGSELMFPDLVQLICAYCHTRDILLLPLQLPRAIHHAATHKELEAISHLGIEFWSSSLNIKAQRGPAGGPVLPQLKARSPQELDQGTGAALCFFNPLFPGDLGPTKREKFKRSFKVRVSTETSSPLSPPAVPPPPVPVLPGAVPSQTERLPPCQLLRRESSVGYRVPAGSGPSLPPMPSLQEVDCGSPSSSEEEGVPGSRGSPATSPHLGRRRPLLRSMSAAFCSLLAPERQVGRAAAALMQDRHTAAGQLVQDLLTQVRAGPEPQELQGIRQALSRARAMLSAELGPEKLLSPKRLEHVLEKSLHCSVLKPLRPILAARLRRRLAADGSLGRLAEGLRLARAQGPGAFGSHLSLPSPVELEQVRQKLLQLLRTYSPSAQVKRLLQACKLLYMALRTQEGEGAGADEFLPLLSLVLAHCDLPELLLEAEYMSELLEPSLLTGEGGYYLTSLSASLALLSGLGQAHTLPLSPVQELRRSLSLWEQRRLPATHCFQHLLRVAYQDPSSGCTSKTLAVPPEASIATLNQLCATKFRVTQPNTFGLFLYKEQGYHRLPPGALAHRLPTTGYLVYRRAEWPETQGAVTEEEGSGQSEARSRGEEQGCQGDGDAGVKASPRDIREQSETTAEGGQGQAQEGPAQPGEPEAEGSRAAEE
# Rin1 Abl conf – confirmation of inhibitors of human Rin1-Abl interaction. inhibition, % at 7.35 µM. shares compounds with Rin1 Abl inh. TR-FRET Rin1-Abl binding, purified proteins. hit rate 49% among 1,300
# GFP quench – quenches GFP fluorescence, counter-screen for Rin1-Abl inhibitors | shares compounds with Rin1 Abl inh | inhibitors/quenchers counterscreen | inhibition, % at 6.75 µM | hit rate 8.5% among 1,300;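 further: ABL1-eGFP fusion protein alone without its partner RIN1-SBP; 0% = protein with vehicle and 100% = wells lacking protein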
# GFP quench DR – counter-screen for Rin1-Abl inhibitors: GFP quenchers, dose response. AID 602182. 230 tested, under 10 active. shares compounds with Rin1 Abl inh. GFP fluorescence interference/quenching counterscreen. IC50, µM; call rule not given here;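 further: ABL1-eGFP fusion protein alone without its RIN1 binding partner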
# * = called active by the depositor; / = not tested or not shown; ! = a repeat was not active. In the library only some 1.8% were active in any assay of this set; here they are far more common. Unless noted, no stated cut-off is given here; in the data, active means inhibition above about 6.5%; inactive means the rest.
SMILES,NR1D1 modulator,PG9 Ab binder,TbMetRS inhib,Rin1 Abl inh,Rin1 Abl conf,GFP quench,others
N#Cc1ccc(NC(=O)Nc2cccc(C#N)c2)cc1,7.9,-0.3,0.1,8.0*,-1.3,-2.7,
Cc1ccc2nc(-c3ccc(SCC(=O)N4CCc5ccccc54)nc3)[nH]c2c1,11.0,-1.1,1.1,-2.5,/,/,
CCC(C)c1ccc(S(=O)(=O)N2CC(=O)Nc3ccccc32)cc1 (configuration not stated),3.4,-0.2,0.1,5.8*,-1.3,1.2,
CCOC(=O)N1CCN(CCC(=O)Nc2cccc(Br)c2)CC1,0.2,0.8,-0.4,6.2*!,-0.3,0.5,
C[C@@H]1CN([C@H](C)CO)C(=O)CCCn2cc(nn2)CO[C@H]1CN(C)C(=O)OCc1ccccc1,10.7,-0.6,-1.8,-0.2,/,/,
CC(C)CC(=O)N[C@H](C(=O)NC(C(=O)NC(CC(C)C)[C@@H](O)CC(=O)N[C@@H](C)C(=O)N[C@@H](CC(C)C)[C@@H](O)CC(=O)O)C(C)C)C(C)C (some centres not stated),-2.3,/,/,/,/,/,
NNC(=O)c1cc(O)c(O)c(O)c1,-32.4,-3.8,1.8,33.6*,51.3*,7.1*,
CN(Cc1ccccc1)C(=O)c1nc2ccccn2c1CN1CCc2sccc2C1,2.9,-1.3,0.6,9.8*,-1.9,-0.9,
O=C(O)CN1C(=O)c2cccc3cccc(c23)C1=O,-7.8,/,/,/,/,/,
O=C(Cc1ccc(NC2=NC3CS(=O)(=O)CC3S2)cc1)NCCc1ccccc1 (configuration not stated),-3.2,-2.9,-0.7,6.5*,-0.6,0.3,
CCOC(=O)c1ccc(CC(=O)c2ccc(O)c(O)c2O)o1,-2.0,-0.5,1.0,13.5*,7.3*,16.1*,
O=C(Nc1cccc(NC(=O)c2cccnc2)c1)c1cccnc1,-1.2,/,-0.4,8.6*,-1.8,0.2,
O=C(Nn1c(O)c(C=C2N=c3ccccc3=N2)sc1=S)c1ccccc1,6.5,-1.6,5.0,0.8,/,/,
CCc1c2c(nc3ccc(OC(=O)N4CCC(N5CCCCC5)CC4)cc13)-c1cc3c(c(=O)n1C2)COC(=O)[C@]3(O)CC,-1.4,1.8,-1.0,-2.2,/,/,
COc1ccc(CCNC(=O)c2ccc(NC3=NC4CS(=O)(=O)CC4S3)cc2)cc1OC (configuration not stated),-3.2,-0.6,-0.9,18.5*,22.3*,-0.6,GFP quench DR=>67.5
CCOC(=O)CC[C@@H]1CC[C@]2(CCCN(C(=O)C3CCCCC3)C2)O1,-0.5,/,/,/,/,/,
COC(=O)[C@]12C[C@H](CC(=O)N3CCSCC3)C(=O)N(Cc3ccccc3)C1=C[C@H](C1CCCC1)O[C@@H]2C,-0.7,0.9,/,/,/,/,
COc1ccc(C(=O)Nc2ccccc2C(=O)NC(C(=O)NCc2ccco2)C(C)C)cc1 (configuration not stated),15.3,1.0,-1.0,-2.6,/,/,
CC(=O)NC(c1ccc(C)cc1)c1cc([N+](=O)[O-])c2cccnc2c1O (configuration not stated),-1.5,-2.0,-0.3,6.2,/,/,
S=C(NCc1ccc2c(c1)OCO2)NC1CCN(Cc2ccccc2)CC1,1.9,-0.6,-0.5,10.4*,11.0*,1.1,
CN=c1scc(C)n1/N=C/c1ccc(O)c(O)c1O,-16.2,-24.6,-1.8,35.7*,20.9*,20.4*,
C[C@@H]1[C@H](c2ccccc2)OC(O)([C@H](Cc2ccccc2)NC(=O)OC(C)(C)C)CN1C (some centres not stated),1.4,/,/,/,/,/,
O=C(Cc1cnn(-c2ccccc2)c1)c1ccc(O)c(O)c1O,1.1,-0.7,0.1,12.7*,2.4,11.2*,
COc1ccc(/C=N\NC(=O)c2cc(O)c(O)c(O)c2)cc1COc1ccc(C(=O)OCC(C)C)cc1,3.2,0.5,1.1,15.3*,10.9*,5.8,
COC(=O)c1ccc(CSc2nnc(CNC(=O)c3ccccc3F)o2)o1,2.1,0.8,0.1,8.5*,10.9*,0.6,
CCOC(=O)[C@]12CCCCC/C=C\1N(CCc1ccc(Cl)cc1)C(=O)[C@H]2CC(=O)NCC1CCCCC1,5.4,/,/,/,/,/,
Cn1c(=O)c2c(nc(-n3ccnc3)n2Cc2ccccc2)n(C)c1=O,4.1,1.4,-0.3,14.8*,12.9*,1.4,
COc1ccc(C2C3=C(CC(C)(C)CC3=O)Oc3ncn(CCO)c(=N)c32)cc1OC (configuration not stated),-4.1,1.7,-0.6,14.4*,1.3,0.3,
